Reference: ChEMBL document CHEMBL5113474, “Triazole-substituted phenylboronic acids as tunable lead inhibitors of KPC-2 antibiotic resistance” (Eur J Med Chem, 2022)
Converted amounts (≈) assume the structure as drawn.

Assays:
Bacteria = test: Inhibition of bacterial beta-lactamase KPC-2 expressed in Escherichia coli BL21 (DE3) using nitrocefin as substrate at 1 uM by spectrophotometric analysis relative to control
How it was run: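 Purified recombinant KPC-2 tested against the chromogenic β-lactam nitrocefin at 1 µM inhibitor. Hydrolysis was followed as the rise in absorbance at 482 nm (ε482 = 17,400 M-1 cm-1). Activity is expressed as percent inhibition relative to an uninhibited control.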

Escherichia coli [1] = test: microbe, parasite or virus in culture; assay type: functional; conditions: BL21 (DE3), dose 5 µg/ml, time 16-20 hrs
physchem = conditions: 0.1 M phosphate buffer, pH 4.3
Escherichia coli [2] = assay type: functional, BL21 (DE3); conditions: time 16-18 hrs
Escherichia coli [3] = test: microbe, parasite or virus in culture; assay type: functional; conditions: BL21 (DE3), dose 50 µg/ml, time 16-20 hrs
Escherichia coli [4] = test: microbe, parasite or virus in culture; assay type: functional; conditions: BL21 (DE3), dose 50 µg/ml, time 16-20 hrs; remark: listed apart in the source
[5] = Inhibition of bacterial beta-lactamase KPC-2 expressed in Escherichia coli BL21 (DE3) using nitrocefin as substrate assessed as inhibition constant by Cheng-Prusoff equation analysis; set-up: species or system Bacteria
Escherichia coli [6] = test: Antibacterial activity against Escherichia coli NCTC10418; assay type: functional
Escherichia coli [7] = test: microbe, parasite or virus in culture; assay type: functional; conditions: BL21 (DE3), dose 5 µg/ml, time 16-20 hrs; remark: listed apart in the source
[8] = Cytotoxicity against HEK293 cells assessed as cell viability at 5 to 50 ug/ml incubated for 24 hrs in presence of cefotaxime by MTT assay relative to control; conditions: human, at 5 to 50 µg/mL
[9] = Cytotoxicity against HEK293 cells assessed as cell viability at 5 to 50 ug/ml incubated for 24 hrs by MTT assay relative to control; conditions: human, at 5 to 50 µg/mL
[10] = Inhibition of class C […]beta-lactamase AmpC (unknown origin); set-up: species or system Bacteria
Escherichia coli [11] = test: Potentiation of cefotaxime induced antibacterial activity against Escherichia coli expressing CMY-4/TEM-1 assessed as cefotaxime MIC at 5 ug/ml incubated for 16 to 20 hrs by microdilution method; assay type: functional; conditions: dose 5 µg/ml, time 16-20 hrs
How it was run: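 Cefotaxime MIC re-measured with the boronic acid inhibitor held at a fixed 5 μg/mL, lowered from an earlier 50 μg/ml fixed-dose combination; MICs interpreted against CLSI susceptibility categories.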

What does the source list for `[N-]=[N+]=Nc1ccc(F)c(B(O)O)c1`?
inhibition (Bacteria): 37%; MIC (Escherichia coli [1]): 1 µg/mL (≈ 5.53 µM); pKa at 100 µM (physchem): 6.87; inhibition zone (IZ) (Escherichia coli [2]): 25.3 mm; MIC (Escherichia coli [3]): 0.5 µg/mL (≈ 2.76 µM); MIC (Escherichia coli [4]): 0.25 µg/mL (≈ 1.38 µM); Ki [5]: 570 nM; MIC (Escherichia coli [6]): > 64 µg/mL; MIC (Escherichia coli [7]): 1 µg/mL (≈ 5.53 µM)

For `O=C(Nc1cccc(B(O)O)c1)c1cc2ccccc2s1`, which inhibition (Bacteria) is on record?
The inhibition was 8.6%.

And the viability at 24 h [8]?
Its viability at 24 h is over 80%.

And the “inhibition zone (IZ)” value (Escherichia coli [2])?
Its value is 28.4 mm.

And the viability at 24 h [9]?
The viability at 24 h was over 80%.

With `O=S(=O)(NCB(O)O)c1ccc(-c2nnn[nH]2)cc1C(F)(F)F` as the compound, how does the Ki [10] read?
Its Ki is 0.05 nM.

What does the source list for `O=C(Nc1cccc(B(O)O)c1)c1ccsc1`?
inhibition (Bacteria): 28%; viability at 24 h [8]: > 80%; MIC (Escherichia coli [1]): 0.12 µg/mL (≈ 0.486 µM); inhibition zone (IZ) (Escherichia coli [2]): 29 mm; viability at 24 h [9]: > 80%; MIC (Escherichia coli [3]): 2 µg/mL (≈ 8.09 µM); MIC (Escherichia coli [4]): 0.12 µg/mL (≈ 0.486 µM); Ki [5]: 870 nM; MIC (Escherichia coli [6]): > 64 µg/mL; MIC (Escherichia coli [7]): 4 µg/mL (≈ 16.2 µM)

Which “inhibition zone (IZ)” value (Escherichia coli [2]) does the source give for `Nc1cc(B(O)O)cc([N+](=O)[O-])c1` here?
The value was 26.9 mm.

With `OB(O)c1cccc(-n2cc(-c3cccs3)nn2)c1` as the compound, how does the inhibition (Bacteria) read?
Its inhibition is 20%.

What about the viability at 24 h [8] of the same compound?
The viability at 24 h was over 80%.

What about the “inhibition zone (IZ)” value (Escherichia coli [2]) of the same compound?
Its value is 31.8 mm.

And the viability at 24 h [9]?
The viability at 24 h was over 80%.

What about the Ki [5] of the same compound?
Its Ki is 710 nM.

With `[N-]=[N+]=NCc1ccc(F)c(B(O)O)c1` as the compound, how does the inhibition (Bacteria) read?
The inhibition was 40%.

What about the MIC (Escherichia coli [1]) of the same compound?
The MIC was at most 0.06 µg/mL.

And the pKa at 100 µM (physchem)?
The pKa at 100 µM was 7.22.

What about the “inhibition zone (IZ)” value (Escherichia coli [2]) of the same compound?
The value was 29 mm.

What about the MIC (Escherichia coli [3]) of the same compound?
Its MIC is at most 0.06 µg/mL.

What about the MIC (Escherichia coli [4]) of the same compound?
Its MIC is at most 0.06 µg/mL.

What about the Ki [5] of the same compound?
The Ki was 410 nM.

What about the MIC (Escherichia coli [6]) of the same compound?
Its MIC is over 64 µg/mL.

What about the MIC (Escherichia coli [7]) of the same compound?
The MIC was 0.5 µg/mL (≈ 2.56 µM).

What does the source list for `[N-]=[N+]=NCc1ccc(B(O)O)cc1`?
viability at 24 h [8]: > 80%; viability at 24 h [9]: > 80%; Ki [5]: 493 nM

Which inhibition (Bacteria) does the source give for `[N-]=[N+]=Nc1cccc(B(O)O)c1` here?
Its inhibition is 34%.

What about the MIC (Escherichia coli [1]) of the same compound?
Its MIC is at most 0.06 µg/mL.

What about the pKa at 100 µM (physchem) of the same compound?
The pKa at 100 µM was 8.27.

And the “inhibition zone (IZ)” value (Escherichia coli [2])?
Its value is 31.3 mm.

What about the MIC (Escherichia coli [11]) of the same compound?
Its MIC is 1 µg/mL.

What about the MIC (Escherichia coli [4]) of the same compound?
Its MIC is at most 0.06 µg/mL.

What about the Ki [5] of the same compound?
The Ki was 450 nM.

What about the MIC (Escherichia coli [6]) of the same compound?
Its MIC is over 64 µg/mL.

And the MIC (Escherichia coli [7])?
The MIC was 0.25 µg/mL (≈ 1.53 µM).

Which “inhibition zone (IZ)” value (Escherichia coli [2]) does the source give for `O=[N+]([O-])c1cc(NCc2ccccc2)cc(B(O)O)c1` here?
Its value is 20.9 mm.

What does the source list for `CC(C)(C)c1cn(Cc2cccc(B(O)O)c2)nn1`?
inhibition (Bacteria): 50%; inhibition zone (IZ) (Escherichia coli [2]): 33.5 mm; MIC (Escherichia coli [3]): 0.5 µg/mL (≈ 1.93 µM); MIC (Escherichia coli [4]): 0.12 µg/mL (≈ 0.463 µM); Ki [5]: 280 nM; MIC (Escherichia coli [6]): > 64 µg/mL

Which inhibition (Bacteria) does the source give for `OB(O)c1cc(-n2cc(-c3ccsc3)nn2)ccc1F` here?
The inhibition was 35%.

What about the MIC (Escherichia coli [1]) of the same compound?
Its MIC is 0.12 µg/mL (≈ 0.415 µM).

What about the pKa at 100 µM (physchem) of the same compound?
The pKa at 100 µM was 7.61.

What about the “inhibition zone (IZ)” value (Escherichia coli [2]) of the same compound?
The value was 39.8 mm.

And the MIC (Escherichia coli [3])?
Its MIC is at most 0.06 µg/mL.

What about the MIC (Escherichia coli [4]) of the same compound?
Its MIC is at most 0.06 µg/mL.

And the Ki [5]?
Its Ki is 800 nM.

And the MIC (Escherichia coli [6])?
Its MIC is over 64 µg/mL.

And the MIC (Escherichia coli [7])?
The MIC was 1 µg/mL (≈ 3.46 µM).

With `COc1ccc(-c2cn(-c3cccc(B(O)O)c3)nn2)cc1` as the compound, how does the inhibition (Bacteria) read?
The inhibition was 5.9%.

What about the “inhibition zone (IZ)” value (Escherichia coli [2]) of the same compound?
Its value is 30.1 mm.

Which results are given for `OB(O)c1ccc(Cn2cc(-c3ccccn3)nn2)cc1`?
inhibition (Bacteria): 47%; viability at 24 h [8]: > 80%; inhibition zone (IZ) (Escherichia coli [2]): 27.4 mm; viability at 24 h [9]: > 80%

For `CC(C)(C)c1cn(-c2cccc(B(O)O)c2)nn1`, which inhibition (Bacteria) is on record?
The inhibition was 14%.

What about the “inhibition zone (IZ)” value (Escherichia coli [2]) of the same compound?
Its value is 32.7 mm.

What about the Ki [5] of the same compound?
The Ki was 660 nM.

For `COc1ccc(-c2cn(Cc3ccc(B(O)O)cc3)nn2)cc1`, which inhibition (Bacteria) is on record?
The inhibition was 59%.

What about the “inhibition zone (IZ)” value (Escherichia coli [2]) of the same compound?
Its value is 22.6 mm.

What about the Ki [5] of the same compound?
The Ki was 227 nM.

With `[N-]=[N+]=Nc1cc(B(O)O)c(F)cc1F` as the compound, how does the inhibition (Bacteria) read?
Its inhibition is 0%.

And the viability at 24 h [8]?
Its viability at 24 h is over 80%.

What about the MIC (Escherichia coli [1]) of the same compound?
The MIC was at most 0.06 µg/mL.

And the pKa at 100 µM (physchem)?
Its pKa at 100 µM is 6.27.

What about the “inhibition zone (IZ)” value (Escherichia coli [2]) of the same compound?
The value was 23.4 mm.

And the viability at 24 h [9]?
The viability at 24 h was over 80%.

And the MIC (Escherichia coli [3])?
The MIC was 16 µg/mL (≈ 80.4 µM).

And the MIC (Escherichia coli [4])?
Its MIC is 0.12 µg/mL (≈ 0.603 µM).

What about the Ki [5] of the same compound?
The Ki was 7800 nM.

And the MIC (Escherichia coli [6])?
The MIC was over 64 µg/mL.

What about the MIC (Escherichia coli [7]) of the same compound?
Its MIC is 8 µg/mL (≈ 40.2 µM).

What does the source list for `O=[N+]([O-])c1cc(B(O)O)c(F)cc1F`?
pKa at 100 µM (physchem): 5.98; inhibition zone (IZ) (Escherichia coli [2]): 29.3 mm

With `Cc1ccc(F)c(B(O)O)c1` as the compound, how does the “inhibition zone (IZ)” value (Escherichia coli [2]) read?
The value was 29.6 mm.

Which inhibition (Bacteria) does the source give for `OB(O)c1cccc(Cn2cc(Cc3ccccc3)nn2)c1` here?
Its inhibition is 48%.

And the “inhibition zone (IZ)” value (Escherichia coli [2])?
Its value is 23.6 mm.

With `OB(O)c1cccc(Cn2cc(C3CC3)nn2)c1` as the compound, how does the inhibition (Bacteria) read?
Its inhibition is 30%.

What about the “inhibition zone (IZ)” value (Escherichia coli [2]) of the same compound?
Its value is 30.9 mm.

And the Ki [5]?
Its Ki is 515 nM.

Which results are given for `OB(O)c1cccc(Cn2cc(-c3ccccc3)nn2)c1`?
inhibition (Bacteria): 69%; viability at 24 h [8]: > 80%; inhibition zone (IZ) (Escherichia coli [2]): 29.6 mm; viability at 24 h [9]: > 80%; Ki [5]: 166 nM

For `OB(O)c1cccc(-n2cc(C3CC3)nn2)c1`, which inhibition (Bacteria) is on record?
The inhibition was 47%.

What about the viability at 24 h [8] of the same compound?
Its viability at 24 h is over 80%.

What about the “inhibition zone (IZ)” value (Escherichia coli [2]) of the same compound?
The value was 31.5 mm.

And the viability at 24 h [9]?
Its viability at 24 h is over 80%.

And the Ki [5]?
The Ki was 440 nM.

For `Nc1cc(F)c(F)c(B(O)O)c1`, which “inhibition zone (IZ)” value (Escherichia coli [2]) is on record?
The value was 25.5 mm.

Which inhibition (Bacteria) does the source give for `OB(O)c1cccc(Cn2cc(-c3cccs3)nn2)c1` here?
Its inhibition is 85%.

And the viability at 24 h [8]?
The viability at 24 h was over 80%.

What about the MIC (Escherichia coli [1]) of the same compound?
Its MIC is at most 0.06 µg/mL.

And the “inhibition zone (IZ)” value (Escherichia coli [2])?
The value was 33.7 mm.

What about the viability at 24 h [9] of the same compound?
Its viability at 24 h is over 80%.

And the MIC (Escherichia coli [3])?
The MIC was at most 0.06 µg/mL.

And the Ki [5]?
The Ki was 67 nM.

And the MIC (Escherichia coli [6])?
Its MIC is over 64 µg/mL.

And the MIC (Escherichia coli [7])?
The MIC was at most 0.06 µg/mL.

Which pKa at 100 µM (physchem) does the source give for `[N-]=[N+]=Nc1cc(F)c(F)c(B(O)O)c1` here?
Its pKa at 100 µM is 6.04.

And the “inhibition zone (IZ)” value (Escherichia coli [2])?
The value was 16.8 mm.

What about the Ki [5] of the same compound?
Its Ki is 27200 nM.
